{"source": "ChEMBL document CHEMBL1154040", "about": "“Synthesis and evaluation of novel F-18 labeled fluoroarylvaline derivatives: potential PET imaging agents for tumor detection” (Bioorg Med Chem Lett, 2009)", "key": {"Brain": {"tested_on": "Brain", "assay": "Biodistribution in S180 tumor-bearing KM mouse brain assessed per gram of tissue at 240 to 370 kBq, iv after 15 mins", "type": "ADME, organism-based", "conditions": "in vivo, 0.25 h"}, "Kidney [1]": {"tested_on": "Kidney", "assay": "Biodistribution in S180 tumor-bearing KM mouse kidney assessed per gram of tissue at 240 to 370 kBq, iv after 15 mins", "type": "ADME, organism-based", "conditions": "in vivo, 0.25 h"}, "Liver": {"tested_on": "Liver", "assay": "Biodistribution in S180 tumor-bearing KM mouse liver assessed per gram of tissue at 240 to 370 kBq, iv after 30 mins", "type": "ADME, organism-based", "conditions": "in vivo, 0.5 h"}, "[2]": {"assay": "Biodistribution in S180 tumor present in KM mouse assessed per gram of tissue at 240 to 370 kBq, iv after 60 mins", "type": "ADME, organism-based, Neoplasm", "conditions": "in vivo, 1 h"}, "[3]": {"assay": "Ratio of drug level in S180 tumor to brain KM mouse at 240 to 370 kBq, iv after 5 mins", "type": "ADME, organism-based", "conditions": "in vivo"}, "Spleen": {"tested_on": "Spleen", "assay": "Biodistribution in S180 tumor-bearing KM mouse spleen assessed per gram of tissue at 240 to 370 kBq, iv after 30 mins", "type": "ADME, organism-based", "conditions": "in vivo, 0.5 h"}, "[4]": {"assay": "Ratio of drug level in S180 tumor to blood in KM mouse at 240 to 370 kBq, iv after 60 mins", "type": "ADME, organism-based", "conditions": "tumour, 1 h"}, "Muscle tissue [5]": {"tested_on": "Muscle tissue", "assay": "Biodistribution in S180 tumor-bearing KM mouse muscle assessed per gram of tissue at 240 to 370 kBq, iv after 30 mins", "type": "ADME, organism-based", "conditions": "in vivo, 0.5 h"}, "[6]": {"assay": "Ratio of drug level in S180 tumor to brain KM mouse at 240 to 370 kBq, iv after 60 mins", "type": "ADME, organism-based", "conditions": "in vivo, 1 h"}, "Muscle tissue [7]": {"tested_on": "Muscle tissue", "assay": "Biodistribution in S180 tumor-bearing KM mouse muscle assessed per gram of tissue at 240 to 370 kBq, iv after 5 mins", "type": "ADME, organism-based", "conditions": "in vivo"}, "Blood [8]": {"tested_on": "Blood", "assay": "Biodistribution in S180 tumor-bearing KM mouse blood assessed per gram of tissue weight at 240 to 370 kBq, iv after 60 mins", "type": "ADME, organism-based", "conditions": "in vivo, 1 h"}, "[9]": {"assay": "Ratio of drug level in S180 tumor to muscleKM mouse at 240 to 370 kBq, iv after 30 mins", "type": "ADME, organism-based, KM", "conditions": "in vivo, 0.5 h"}, "Blood [10]": {"tested_on": "Blood", "assay": "Biodistribution in S180 tumor-bearing KM mouse blood assessed per gram of tissue weight at 240 to 370 kBq, iv after 5 mins", "type": "ADME, organism-based", "conditions": "in vivo"}, "[11]": {"assay": "Ratio of drug level in S180 tumor to brain KM mouse at 240 to 370 kBq, iv after 15 mins", "type": "ADME, organism-based", "conditions": "in vivo, 0.25 h"}, "Kidney [12]": {"tested_on": "Kidney", "assay": "Biodistribution in S180 tumor-bearing KM mouse kidney assessed per gram of tissue at 240 to 370 kBq, iv after 60 mins", "type": "ADME, organism-based", "conditions": "in vivo, 1 h"}, "Muscle tissue [13]": {"tested_on": "Muscle tissue", "assay": "Biodistribution in S180 tumor-bearing KM mouse muscle assessed per gram of tissue at 240 to 370 kBq, iv after 15 mins", "type": "ADME, organism-based", "conditions": "in vivo, 0.25 h"}, "Femur [14]": {"tested_on": "Femur", "assay": "Biodistribution in S180 tumor-bearing KM mouse femur assessed per gram of tissue at 240 to 370 kBq, iv after 5 mins", "type": "ADME, organism-based", "conditions": "in vivo", "method_in_brief": "(§1)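 Female KM mice (20 ± 2 g) were used 14–18 days after inoculation of 5 × 10^6 S 180 tumor cells. The ¹⁸F tracer in saline was injected into the tail vein of awake mice. Mice were killed at 5, 15, 30, 60 or 120 min, and the femur was removed, weighed and gamma-counted. Results are background-corrected %ID/g, mean ± SD, n = 4.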"}, "Femur [15]": {"tested_on": "Femur", "assay": "Biodistribution in S180 tumor-bearing KM mouse femur assessed per gram of tissue at 240 to 370 kBq, iv after 15 mins", "type": "ADME, organism-based", "conditions": "in vivo, 0.25 h", "method_in_brief": "as §1"}, "Femur [16]": {"tested_on": "Femur", "assay": "Biodistribution in S180 tumor-bearing KM mouse femur assessed per gram of tissue at 240 to 370 kBq, iv after 30 mins", "type": "ADME, organism-based", "conditions": "in vivo, 0.5 h", "method_in_brief": "as §1"}, "Blood [17]": {"tested_on": "Blood", "assay": "Stability in tumor bearing KM mouse blood after 30 mins at 4 MBq, iv", "type": "ADME, tissue-based", "conditions": "0.5 h", "method_in_brief": "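Blood from tumor-bearing mice was collected after tracer injection and centrifuged at once for 5 min at 13,200 rpm. Supernatants from both centrifugation steps were combined, loaded onto a C18 Sep-Pak cartridge, washed with 2 ml water, then eluted.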"}, "Femur [18]": {"tested_on": "Femur", "assay": "Biodistribution in S180 tumor-bearing KM mouse femur assessed per gram of tissue at 240 to 370 kBq, iv after 120 mins", "type": "ADME, organism-based", "conditions": "in vivo, 2 h", "method_in_brief": "as §1"}, "[19]": {"assay": "Ratio of drug level in S180 tumor to blood in KM mouse at 240 to 370 kBq, iv after 30mins", "type": "ADME, organism-based", "conditions": "tumour, 0.5 h"}, "Femur [20]": {"tested_on": "Femur", "assay": "Biodistribution in S180 tumor-bearing KM mouse femur assessed per gram of tissue at 240 to 370 kBq, iv after 60 mins", "type": "ADME, organism-based", "conditions": "in vivo, 1 h", "method_in_brief": "as §1"}}}
{"compound": "OC[C@H]1O[C@@H](O)[C@H]([18F])[C@@H](O)[C@@H]1O", "note": "[FLUDEOXYGLUCOSE-F18]", "values": [{"measurement": "Drug uptake", "setting": "Brain", "result": 2.63, "unit": "%ID"}, {"measurement": "Drug uptake", "setting": "Kidney [1]", "result": 1.04, "unit": "%ID"}, {"measurement": "Drug uptake", "setting": "Liver", "result": 0.23, "unit": "%ID"}, {"measurement": "Drug uptake", "setting": "[2]", "result": 2.16, "unit": "%ID"}, {"measurement": "tumor/brain ratio", "setting": "[3]", "result": 0.53}, {"measurement": "Drug uptake", "setting": "Spleen", "result": 0.9, "unit": "%ID"}, {"measurement": "tumor/blood ratio", "setting": "[4]", "result": 19.5}, {"measurement": "Drug uptake", "setting": "Muscle tissue [5]", "result": 1.07, "unit": "%ID"}, {"measurement": "tumor/brain ratio", "setting": "[6]", "result": 1.02}, {"measurement": "Drug uptake", "setting": "Muscle tissue [7]", "result": 1.56, "unit": "%ID"}, {"measurement": "Drug uptake", "setting": "Blood [8]", "result": 0.11, "unit": "%ID"}, {"measurement": "tumor/muscle ratio", "setting": "[9]", "result": 1.75}, {"measurement": "Drug uptake", "setting": "Blood [10]", "result": 1.09, "unit": "%ID"}, {"measurement": "tumor/brain ratio", "setting": "[11]", "result": 0.59}, {"measurement": "Drug uptake", "setting": "Kidney [12]", "result": 0.54, "unit": "%ID"}, {"measurement": "Drug uptake", "setting": "Muscle tissue [13]", "result": 1.14, "unit": "%ID"}]}
{"compound": "CC(C)[C@H](NC(=O)c1ccc([N+](=O)[O-])cc1[18F])C(=O)O", "values": [{"measurement": "Drug uptake", "setting": "Brain", "result": 0.09, "unit": "%ID"}, {"measurement": "Drug uptake", "setting": "Kidney [1]", "result": 5.19, "unit": "%ID"}, {"measurement": "Drug uptake", "setting": "Liver", "result": 1.59, "unit": "%ID"}, {"measurement": "Drug uptake", "setting": "Femur [14]", "result": 3.61, "unit": "%ID"}, {"measurement": "Drug uptake", "setting": "[2]", "result": 0.27, "unit": "%ID"}, {"measurement": "Drug uptake", "setting": "Femur [15]", "result": 4.02, "unit": "%ID"}, {"measurement": "tumor/brain ratio", "setting": "[3]", "result": 9.38}, {"measurement": "Drug uptake", "setting": "Femur [16]", "result": 3.38, "unit": "%ID"}, {"measurement": "Drug uptake", "setting": "Spleen", "result": 0.31, "unit": "%ID"}, {"measurement": "tumor/blood ratio", "setting": "[4]", "result": 1.83}, {"measurement": "Drug uptake", "setting": "Muscle tissue [5]", "result": 0.21, "unit": "%ID"}, {"measurement": "tumor/brain ratio", "setting": "[6]", "result": 9.99}, {"measurement": "Drug uptake", "setting": "Muscle tissue [7]", "result": 0.99, "unit": "%ID"}, {"measurement": "Drug uptake", "setting": "Blood [8]", "result": 0.15, "unit": "%ID"}, {"measurement": "Stability", "setting": "Blood [17]", "result": "Stable"}, {"measurement": "tumor/muscle ratio", "setting": "[9]", "result": 2.62}, {"measurement": "Drug uptake", "setting": "Blood [10]", "result": 2.43, "unit": "%ID"}, {"measurement": "Drug uptake", "setting": "Femur [18]", "result": 2.15, "unit": "%ID"}, {"measurement": "tumor/blood ratio", "setting": "[19]", "result": 2.32}, {"measurement": "tumor/brain ratio", "setting": "[11]", "result": 10.4}, {"measurement": "Drug uptake", "setting": "Femur [20]", "result": 2.47, "unit": "%ID"}, {"measurement": "Drug uptake", "setting": "Kidney [12]", "result": 0.45, "unit": "%ID"}, {"measurement": "Drug uptake", "setting": "Muscle tissue [13]", "result": 0.47, "unit": "%ID"}]}
{"compound": "COC(=O)[C@@H](NC(=O)c1ccc([N+](=O)[O-])cc1[18F])C(C)C", "values": [{"measurement": "Drug uptake", "setting": "Brain", "result": 0.6, "unit": "%ID"}, {"measurement": "Drug uptake", "setting": "Kidney [1]", "result": 11.28, "unit": "%ID"}, {"measurement": "Drug uptake", "setting": "Liver", "result": 3.66, "unit": "%ID"}, {"measurement": "Drug uptake", "setting": "Femur [14]", "result": 1.6, "unit": "%ID"}, {"measurement": "Drug uptake", "setting": "[2]", "result": 0.95, "unit": "%ID"}, {"measurement": "Drug uptake", "setting": "Femur [15]", "result": 2.23, "unit": "%ID"}, {"measurement": "tumor/brain ratio", "setting": "[3]", "result": 2.79}, {"measurement": "Drug uptake", "setting": "Femur [16]", "result": 2.11, "unit": "%ID"}, {"measurement": "Drug uptake", "setting": "Spleen", "result": 0.51, "unit": "%ID"}, {"measurement": "tumor/blood ratio", "setting": "[4]", "result": 3.44}, {"measurement": "Drug uptake", "setting": "Muscle tissue [5]", "result": 0.82, "unit": "%ID"}, {"measurement": "tumor/brain ratio", "setting": "[6]", "result": 5.61}, {"measurement": "Drug uptake", "setting": "Muscle tissue [7]", "result": 1.43, "unit": "%ID"}, {"measurement": "Drug uptake", "setting": "Blood [8]", "result": 0.28, "unit": "%ID"}, {"measurement": "Stability", "setting": "Blood [17]", "result": "Stable"}, {"measurement": "tumor/muscle ratio", "setting": "[9]", "result": 2.41}, {"measurement": "Drug uptake", "setting": "Blood [10]", "result": 3.09, "unit": "%ID"}, {"measurement": "Drug uptake", "setting": "Femur [18]", "result": 2.01, "unit": "%ID"}, {"measurement": "tumor/blood ratio", "setting": "[19]", "result": 2.91}, {"measurement": "tumor/brain ratio", "setting": "[11]", "result": 3.42}, {"measurement": "Drug uptake", "setting": "Femur [20]", "result": 2.09, "unit": "%ID"}, {"measurement": "Drug uptake", "setting": "Kidney [12]", "result": 0.35, "unit": "%ID"}, {"measurement": "Drug uptake", "setting": "Muscle tissue [13]", "result": 1.39, "unit": "%ID"}]}
